pIC50: −log10 of the molar value. Values belong to the molecule of their own block, whether it stands above or below them. Calls of active or inactive are those of the source. The rule behind the calls is not given here.
Key:
SJRH30 = test: Antiproliferative activity against human Rh30 cells assessed as reduction in cell viability after 72 hrs by sulforhodamine B assay; format: functional, cell-based; conditions: SJRH30, 72 h
Procedure, shortened: (§1)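 SRB assay. Exponentially growing cells seeded at 3000–5000/well, compounds added serially diluted after 24 h, cultured 72 h. Cells fixed with 10% TCA, stained with SRB, dye dissolved in 10 mM Tris-HCl, absorbance read at 560 nm. Inhibition = (ODcontrol − ODtreated)/ODcontrol × 100%. IC50 is the mean of at least three independent tests.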

[1] = target: Phosphatidylinositol 4,5-bisphosphate 3-kinase catalytic subunit alpha isoform (Homo sapiens, UniProt P42336); test: Inhibition of human PI3Kalpha using PIP2 as substrate in presence of ATP measured after 30 mins by HTRF assay
Procedure, shortened: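 HTRF kit assay. Enzyme incubated with 10 μM PIP2; reaction started by adding ATP and run 30 min at room temperature, then stop solution and detection mix added and luminescence read. Compounds kept as 10 mM DMSO stocks.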

NCI-H1650 = test: Antiproliferative activity against human NCI-H1650 cells assessed as reduction in cell viability after 72 hrs by sulforhodamine B assay; format: functional, cell-based; conditions: NCI-H1650, 72 h; procedure, shortened: as §1
A549 = test: Antiproliferative activity against human A549 cells assessed as reduction in cell viability after 72 hrs by sulforhodamine B assay; format: functional, cell-based; conditions: A549, 72 h; procedure, shortened: as §1
NCI-H1975 = test: Antiproliferative activity against human NCI-H1975 cells assessed as reduction in cell viability after 72 hrs by sulforhodamine B assay; format: functional, cell-based; conditions: NCI-H1975, 72 h; procedure, shortened: as §1
NCI-H226 = test: Antiproliferative activity against human H226 cells assessed as reduction in cell viability after 72 hrs by sulforhodamine B assay; format: functional, cell-based; conditions: NCI-H226, 72 h; procedure, shortened: as §1
NCI-H23 = test: Antiproliferative activity against human NCI-H23 cells assessed as reduction in cell viability after 72 hrs by sulforhodamine B assay; format: functional, cell-based; conditions: NCI-H23, 72 h; procedure, shortened: as §1
NCI-H522 = test: Antiproliferative activity against human NCI-H522 cells assessed as reduction in cell viability after 72 hrs by sulforhodamine B assay; format: functional, cell-based; conditions: NCI-H522, 72 h; procedure, shortened: as §1
Calu-3 = test: Antiproliferative activity against human Calu3 cells assessed as reduction in cell viability after 72 hrs by sulforhodamine B assay; format: functional, cell-based; conditions: Calu-3, 72 h; procedure, shortened: as §1
NCI-H358 = test: Antiproliferative activity against human NCI-H358 cells assessed as reduction in cell viability after 72 hrs by sulforhodamine B assay; format: functional, cell-based; conditions: NCI-H358, 72 h; procedure, shortened: as §1
NCI-H460 = test: Antiproliferative activity against human NCI-H460 cells assessed as reduction in cell viability after 72 hrs by sulforhodamine B assay; format: functional, cell-based; conditions: NCI-H460, 72 h; procedure, shortened: as §1
[2] = Inhibition of human PI3Kgamma R459Q mutant using PIP2 as substrate in presence of ATP measured after 30 mins by HTRF assay
[3] = Inhibition of human PI3K p110alpha H1047R mutant/p85alpha using PIP2 as substrate incubated for 30 mins in presence of ATP by HTRF assay
MCF7 = test: Antiproliferative activity against human MCF7 cells assessed as reduction in cell viability after 72 hrs by sulforhodamine B assay; format: functional, cell-based; procedure, shortened: as §1
T47D = test: Antiproliferative activity against human T47D cells assessed as reduction in cell viability after 72 hrs by sulforhodamine B assay; format: functional, cell-based; procedure, shortened: as §1
ZR-75-1 = test: Antiproliferative activity against human ZR-75-1 cells assessed as reduction in cell viability after 72 hrs by sulforhodamine B assay; format: functional, cell-based; procedure, shortened: as §1
SK-OV-3 = test: Antiproliferative activity against human SK-OV-3 cells assessed as reduction in cell viability after 72 hrs by sulforhodamine B assay; format: functional, cell-based; procedure, shortened: as §1
BT-474 = test: Antiproliferative activity against human BT-474 cells assessed as reduction in cell viability after 72 hrs by sulforhodamine B assay; format: functional, cell-based; procedure, shortened: as §1
MDA-MB-231 = test: Antiproliferative activity against human MDA-MB-231 cells assessed as reduction in cell viability after 72 hrs by sulforhodamine B assay; format: functional, cell-based; procedure, shortened: as §1
LoVo = test: Antiproliferative activity against human LoVo cells assessed as reduction in cell viability after 72 hrs by sulforhodamine B assay; format: functional, cell-based; procedure, shortened: as §1
PC-3 = test: Antiproliferative activity against human PC-3 cells assessed as reduction in cell viability after 72 hrs by sulforhodamine B assay; format: functional, cell-based; procedure, shortened: as §1
SK-BR-3 = test: Antiproliferative activity against human SK-BR-3 cells assessed as reduction in cell viability after 72 hrs by sulforhodamine B assay; format: functional, cell-based; procedure, shortened: as §1
HCC1954 = test: Antiproliferative activity against human HCC1954 cells assessed as reduction in cell viability after 72 hrs by sulforhodamine B assay; format: functional, cell-based; procedure, shortened: as §1

Phosphatidylinositol 4,5-bisphosphate 3-kinase catalytic subunit alpha isoform, sequence (P42336 whole entry, canonical isoform): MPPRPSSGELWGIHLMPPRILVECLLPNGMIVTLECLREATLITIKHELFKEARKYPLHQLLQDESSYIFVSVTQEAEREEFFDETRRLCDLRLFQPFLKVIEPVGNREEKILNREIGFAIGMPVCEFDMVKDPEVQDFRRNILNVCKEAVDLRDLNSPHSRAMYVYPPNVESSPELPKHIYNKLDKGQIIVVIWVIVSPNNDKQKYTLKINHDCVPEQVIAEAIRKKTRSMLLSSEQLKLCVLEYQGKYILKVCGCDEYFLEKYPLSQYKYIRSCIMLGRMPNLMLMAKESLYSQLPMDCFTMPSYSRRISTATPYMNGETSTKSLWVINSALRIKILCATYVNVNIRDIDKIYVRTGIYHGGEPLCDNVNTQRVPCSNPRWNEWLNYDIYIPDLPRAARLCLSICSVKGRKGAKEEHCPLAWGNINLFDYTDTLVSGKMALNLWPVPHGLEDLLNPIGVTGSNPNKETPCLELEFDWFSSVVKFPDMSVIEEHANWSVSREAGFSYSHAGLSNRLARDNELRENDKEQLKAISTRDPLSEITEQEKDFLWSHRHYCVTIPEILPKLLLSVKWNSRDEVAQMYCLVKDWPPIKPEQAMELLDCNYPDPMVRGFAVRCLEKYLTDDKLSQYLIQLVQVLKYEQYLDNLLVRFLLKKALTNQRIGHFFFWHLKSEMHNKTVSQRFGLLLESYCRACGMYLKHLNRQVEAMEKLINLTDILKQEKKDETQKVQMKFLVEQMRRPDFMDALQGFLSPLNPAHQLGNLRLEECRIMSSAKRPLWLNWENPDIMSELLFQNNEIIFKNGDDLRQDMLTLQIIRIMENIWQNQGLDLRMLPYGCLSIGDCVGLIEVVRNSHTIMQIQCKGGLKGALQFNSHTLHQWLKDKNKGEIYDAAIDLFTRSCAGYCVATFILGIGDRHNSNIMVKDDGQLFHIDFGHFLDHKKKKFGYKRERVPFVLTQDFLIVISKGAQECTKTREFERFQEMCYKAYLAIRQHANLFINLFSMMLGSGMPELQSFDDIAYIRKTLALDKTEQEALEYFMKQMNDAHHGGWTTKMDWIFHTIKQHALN

Compound: CN(C)C1CCN(C(=O)c2ccc(NC(=O)Nc3ccc(-c4nc(N5CCOCC5)c5cc(CN6CCN(S(C)(=O)=O)CC6)cn5n4)cc3)cc2)CC1
pIC50 (SJRH30): 7.10 | pIC50 [1]: 7.40

Compound: CS(=O)(=O)N1CCN(Cc2cc3c(N4CCOCC4)nc(-c4ccc(NC(=O)Nc5ccc(F)cc5)cc4)nn3c2)CC1
pIC50 (NCI-H1650): 5.64 | pIC50 (A549): 5.79 | pIC50 (NCI-H1975): 6.34 | pIC50 (NCI-H226): 5.97 | pIC50 (NCI-H23): 6.16 | pIC50 (NCI-H522): 5.99 | pIC50 (Calu-3): 5.63 | pIC50 (SJRH30): 6.64 | pIC50 (NCI-H358): 5.89 | pIC50 [1]: 6.98 | pIC50 (NCI-H460): 6.05

Compound: CN1CCN(C(=O)c2ccc(NC(=O)Nc3ccc(-c4nc(N5CCOCC5)c5cc(CN6CCN(S(C)(=O)=O)CC6)cn5n4)cc3)cc2)CC1
pIC50 (NCI-H1650): 6.46 | pIC50 (A549): 6.84 | pIC50 (NCI-H1975): 7.60 | pIC50 (NCI-H226): 6.97 | pIC50 (NCI-H23): 7.28 | pIC50 (NCI-H522): 6.12 | pIC50 (Calu-3): 6.10 | pIC50 (SJRH30): 7.15 | pIC50 (NCI-H358): 6.73 | pIC50 [1]: 7.39 | pIC50 (NCI-H460): 6.53

Compound: CS(=O)(=O)N1CCN(Cc2cc3c(N4CCOCC4)nc(-c4cnc(NC(=O)Oc5ccccc5)cc4C(F)(F)F)nn3c2)CC1
pIC50 (SJRH30): 5.29 | pIC50 [1]: 7.35

Compound: CN(C)C(=O)c1ccc(NC(=O)Nc2ccc(-c3nc(N4CCOCC4)c4cc(CN5CCN(S(C)(=O)=O)CC5)cn4n3)cc2)cc1
pIC50 (SJRH30): 7.05 | pIC50 [1]: 7.17

Compound: Cc1nc(NC(=O)N2CCC[C@H]2C(N)=O)sc1-c1ccnc(C(C)(C)C(F)(F)F)c1 [ALPELISIB]
pIC50 [2]: 5.78 | pIC50 (SJRH30): 5.12 | pIC50 [3]: 7.96

Compound: CS(=O)(=O)N1CCN(Cc2cc3nc(-c4cccc5[nH]ncc45)nc(N4CCOCC4)c3s2)CC1 [PICTILISIB]
Activity (MCF7): Active | Activity (T47D): Active | pIC50 (NCI-H1650): 5.33 | pIC50 (A549): 5.61 | pIC50 (NCI-H1975): 6.15 | pIC50 (NCI-H226): 5.23 | pIC50 (NCI-H23): 6.03 | pIC50 (NCI-H522): 5.67 | Activity (ZR-75-1): Active | pIC50 (Calu-3): 5.54 | Activity (SK-OV-3): Active | Activity (BT-474): Active | Activity (MDA-MB-231): Active | pIC50 (SJRH30): 6.32 | pIC50 (NCI-H358): 5.88 | Activity (LoVo): Active | Activity (PC-3): Active | Activity (SK-BR-3): Active | Activity (HCC1954): Active | pIC50 (NCI-H460): 5.90

Continued, in another order:

pIC50 [1]: 7.70
Compound: C=CC(=O)Nc1cc(C(F)(F)F)c(-c2nc(N3CCOCC3)c3cc(CN4CCN(S(C)(=O)=O)CC4)cn3n2)cn1
pIC50 (SJRH30): 6.15

pIC50 [1]: 7.26
Compound: CS(=O)(=O)N1CCN(Cc2cc3c(N4CCOCC4)nc(-c4cnc(N)cc4C(F)(F)F)nn3c2)CC1
pIC50 (SJRH30): 6.06

pIC50 [1]: 7.68
Compound: CCOC(=O)Nc1cc(C(F)(F)F)c(-c2nc(N3CCOCC3)c3cc(CN4CCN(S(C)(=O)=O)CC4)cn3n2)cn1
pIC50 (SJRH30): 5.49

pIC50 [1]: 7.38
Compound: CCNC(=O)Nc1cc(C(F)(F)F)c(-c2nc(N3CCOCC3)c3cc(CN4CCN(S(C)(=O)=O)CC4)cn3n2)cn1
pIC50 (SJRH30): 6.41

pIC50 [1]: 7.75
Compound: CS(=O)(=O)N1CCN(Cc2cc3c(N4CCOCC4)nc(-c4cnc(NC(=O)Nc5ccc(F)cc5)cc4C(F)(F)F)nn3c2)CC1
pIC50 (SJRH30): 6.74

pIC50 [1]: 7.63
Compound: CNC(=O)Nc1cc(C(F)(F)F)c(-c2nc(N3CCOCC3)c3cc(CN4CCN(S(C)(=O)=O)CC4)cn3n2)cn1
pIC50 (SJRH30): 6.82

pIC50 [1]: 7.30
Compound: C[C@H]1COCCN1c1nc(-c2cnc(N)cc2C(F)(F)F)nn2cc(CN3CCN(S(C)(=O)=O)CC3)cc12
pIC50 (SJRH30): 6.01

pIC50 [1]: 6.61
Compound: CS(=O)(=O)N1CCN(Cc2cc3c(N4CC5CCC(C4)O5)nc(-c4cnc(N)cc4C(F)(F)F)nn3c2)CC1
pIC50 (SJRH30): 5.75

From ChEMBL document CHEMBL4732078 (Eur J Med Chem, 2021)
